Rows were chosen to be rich in hits. Some 1.2% of all compounds tested hit in one or more screens of this group.
Redox H2O2 prof: compounds producing H2O2 with reducing agent – biochemical, NIH compound library profiling, artefact control for MLSCN library redox annotation, primary screen | AID 878 | 0.03% of 200,000 active | activation, % at 10 µM | DTT-dependent redox cycling H2O2, phenol red/HRP absorbance; 100% = 100 µM peroxide control, 0% = buffer;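 active = activation of at least 50% relative to the plate's high and low controls in the primary single-dose screen; inactive = activation below 50%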;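 also: compound incubated with DTT at 0.8 mM final as the reducing agent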
S1P3 antag-1: S1P3 (human) receptor antagonism; CHO S1P3 NFAT-BLA reporter, FRET fluorescence, antagonist mode; inhibition, % at 4.98 µM; 0.27% of 170,000 active; Q99500;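 active = inhibition above the plate cutoff, the mean inhibition of test wells on that plate plus 3 SD, cut at about 28% in these data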;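 also: cells challenged with S1P at its EC80 of 0.8 µM; blue over green emission ratio from cleaved BLA substrate after 4 h stimulation; 0% = S1P-stimulated wells and 100% = unstimulated DMSO-only wells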
hK5 inh: kallikrein 5 (human) inhibition | Q9Y337 | recombinant hK5, fluorogenic AMC substrate cleavage | inhibition, % at 5 µM | 0.59% of 210,000 active | AID 873;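 active = inhibition of 40% or more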;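 also: 0% = enzyme controls without compound and 100% = no-enzyme blanks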
Target sequence (Q9Y337 67-293 limits assumed): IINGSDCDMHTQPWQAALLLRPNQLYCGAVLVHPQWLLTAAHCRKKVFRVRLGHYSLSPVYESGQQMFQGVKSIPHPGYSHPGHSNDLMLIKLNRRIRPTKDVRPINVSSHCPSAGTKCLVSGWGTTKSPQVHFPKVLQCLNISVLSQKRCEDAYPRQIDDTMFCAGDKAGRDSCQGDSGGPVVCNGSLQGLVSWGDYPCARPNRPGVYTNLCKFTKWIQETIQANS
FXIIa inh: blocks human coagulation factor XIIa protease activity | inhibition, % at 5 µM | purified FXIIa, Boc-QGR-AMC fluorogenic substrate, 2 h | P00748 | 0.3% of 220,000 active | AID 800; in the data active = inhibition above about 40%;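 also: 0% = enzyme with no compound and 100% = blank without enzyme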
Thrombin inh: blocks human thrombin protease activity; alpha-thrombin, Boc-VPR-AMC fluorogenic substrate cleavage; 0.26% of 220,000 active; P00734; inhibition, % at 5 µM; AID 1046;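 active = inhibition at or above 40%; inactive = inhibition below 40%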;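 also: 0% = enzyme with no compound and 100% = wells without enzyme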
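Material: human alpha-thrombin enzyme / Medium: pH 7.5 Tris (50 mM) with NaCl 150 mM, Tween 20 0.05% / Compound: single-point dosing at 5 µM, 0.2% DMSO / Incubation: enzyme reaction carried out at room temperature / Detection: AMC fluorescence, 355/460 nm / Read-out basis: percent inhibition scaled between no-compound controls and no-enzyme blanks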
FXIa inh: inhibitors of human coagulation factor XIa. inhibition, % at 5 µM. purified FXIa, Boc-Glu-Ala-Arg-AMC fluorogenic substrate. P03951. 0.14% of 220,000 active;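 active = inhibition of at least 40%; inactive = inhibition below 40%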;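 also: fluorescence of freed AMC excited at 355 nm; 0% = enzyme without compound and 100% = no enzyme blank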
S1P3 antag-2: confirmation of human S1P3 receptor antagonists; shares compounds with S1P3 antag-1; CHO S1P3 NFAT-BLA reporter, FRET, antagonist mode; inhibition, % at 4.98 µM; 30% of 240 active; AID 1429;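 active = inhibition above the hit threshold that was computed for the earlier primary screen, cut at about 30% in these data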;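 also: 0% = S1P-stimulated wells and 100% = unstimulated DMSO-only wells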
* hit, by the source's call; x = no result shown.

SMILES	Redox H2O2 prof	S1P3 antag-1	hK5 inh	FXIIa inh	Thrombin inh	FXIa inh	S1P3 antag-2
O=C(CSc1cccc[n+]1[O-])Nc1ccc([N+](=O)[O-])cc1Cl	-1.5	-12.6	17.6	9.9	-0.4	-0.2	x
Cc1nn(CCc2nn[nH]n2)c2nc(-c3ccc(C4CCCCC4)cc3)cc(C(F)(F)F)c12	-1.5	-1.1	-4.5	6.7	-7.9	0.6	x
CCOc1ccc(-c2nnc3sc(-c4c(OC)cccc4OC)nn23)cc1	0.9	x	x	x	x	x	x
c1cncc(CSc2nnc(-c3cccnc3)n2Cc2ccco2)c1	1.6	-27.1	-20.9	-2.3	-10.1	2.7	x
CCCCCCCCCCn1ccc(=N)cc1	x	18.3	1.8	16.1	2.5	2.2	x
Cc1cc(C(=O)CSc2nc3ccccc3c(=O)n2C)c(C)n1CC1CCCO1 (stereo not drawn)	0.2	33.4*	-2.3	8.1	-5.3	-2.0	36.9*
O=C(c1cnc2ccc3ccccc3c2c1)c1cc(F)ccc1O	x	31.9*	4.7	13.1	0.9	3.5	-2.9
CCCc1nc2ccccc2c(C(=O)OC(C)C(=O)NCc2ccc3c(c2)OCO3)c1CC (stereo not drawn)	0.2	30.7*	-3.3	6.0	-4.3	2.0	10.7
O=C1[C@@H]2[C@@H]3C[C@@H]([C@H]4ON=C(c5ccc(Cl)cc5)[C@@H]34)[C@@H]2C(=O)N1C1CCCCC1	0.1	4.2	-5.9	15.4	-2.7	3.1	x
COc1cccc(NC(=S)N(CCCN2CCN(C)CC2)Cc2ccco2)c1	-1.9	6.1	0.8	5.8	1.0	-1.5	x
O=C(N/N=C\C=C\c1ccco1)C1COc2ccccc2O1 (stereo not drawn)	x	28.1*	5.2	14.3	4.2	4.4	-8.8
CCOC(=O)C(C)Oc1cccc2c(=O)n(CC(=O)NCc3ccc(F)cc3)ccc12 (stereo not drawn)	x	34.9*	-2.7	5.9	-10.1	-3.0	8.2
CCc1ccc(/C=C(\Cl)c2nc3cc(Cl)ccc3c(=O)[nH]2)cc1	-0.3	6.2	1.5	12.3	-2.6	2.0	x
CCOC(=O)/C(=C/Nc1ccc(F)cc1)[N+](=O)[O-]	x	-4.7	2.1	7.8	-6.5	-2.6	x
CCn1c(=O)cc(SCC(=O)N2CCN(c3ccccc3F)CC2)c2ccccc21	1.4	x	-0.5	16.9	-19.3	18.9	x
COc1ccccc1-[n+]1c(C)cc(/C=C2\Sc3ccccc3N2C)cc1C	x	56.9*	5.0	9.1	-2.5	4.3	39.3*
COc1ccc(-[n+]2c(C)cc(/C=C3\Sc4ccccc4N3C)cc2C)cc1	0.2	50.3*	5.2	10.1	-6.3	-1.0	30.2*
Fc1cccc(C2NC(=S)NC3=C2N2CCC3CC2)c1 (stereo not drawn)	3.0	x	5.3	12.5	0.4	0.4	x
CCCNC(=O)Cn1cnc2sc(C(=O)N3CCN(Cc4ccc5c(c4)OCO5)CC3)c(C)c2c1=O	0.0	30.4*	-1.8	7.2	3.5	0.5	-15.3
S=C1N(c2ccccc2)CN(CCN2CCOCC2)CN1c1ccccc1	x	-2.2	0.9	10.3	-3.9	1.3	x
O=C(Nc1ccc(OC(F)F)c(Cl)c1)C(c1ccccc1)c1ccccc1	0.1	50.5*	3.3	-1.4	-2.5	-0.3	59.3*
O=C(c1ccc(Cl)c([N+](=O)[O-])c1)N(c1ccccn1)c1ccccn1	0.0	9.3	-19.6	7.5	-11.4	-4.3	x
O=C(Nc1nonc1NC(=O)c1cccs1)c1cccs1	-0.3	-18.2	-0.6	-1.0	-1.4	2.7	x
CCN(CC)CCN(CC(=O)N(C1CCCCC1)C1CCCCC1)C(=O)c1ccco1	0.1	-3.7	-5.8	6.0	5.0	-1.7	x
CCC(C)NC(=O)Cc1c(OC)ccc2cc(Br)ccc12 (stereo not drawn)	0.3	32.7*	0.3	7.9	-9.6	-0.8	-0.9
Cc1nc2ccc(NC(=O)c3cc(S(=O)(=O)N(C)c4ccccc4)ccc3Cl)cc2s1	0.8	30.5*	-10.3	13.5	-0.3	9.7	10.4
CCCCCCCCn1ccc(=N)cc1	x	34.6*	-2.3	1.4	-7.8	-3.1	-6.5

High-throughput results as filed in PubChem BioAssay.
